Results reported in ChEMBL document CHEMBL4680218, “Design and synthesis of tripeptidyl furylketones as selective inhibitors against the β5 subunit of human 20S proteasome” (Eur J Med Chem, 2020).
Blank lines part the entries; values can stand above or below the compound they belong to. The source made the active and inactive calls.

How the values were obtained:
[1] = Clearance in Sprague-Dawley rat at 4 mg/kg, iv measured up to 48 hrs by LC-MS/MS analysis; details: in vivo
[2] = system: HCT-116; test: Antitumour activity against human HCT-116 cells xenografted in BALB/c athymic nude mouse assessed as reduction in tumour growth at 5 mg/kg, iv administered twice a week for 28 days by caliper analysis; assay type: functional, organism-based; details: time 28.0 day
How it was run: (§1)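 Male nude mice had 1 × 10^7 HCT-116 cells in serum-free RPMI 1640 implanted subcutaneously in the right flank. At ~300 mm³ (about day 10) they were randomized, n=3/group. Dosing was by tail vein twice weekly (D1/D4) for four weeks: 10 mg/kg in 8% ethanol/2% Tween 80/90% water, or 5 mg/kg in 10% sulfobutylether-β-cyclodextrin, 10 mmol/L citrate pH 3.5. Caliper volume (length × width²)/2 and body weight were measured twice weekly.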

[3] = Volume of distribution at steady state in Sprague-Dawley rat at 4 mg/kg, iv measured up to 48 hrs by LC-MS/MS analysis; details: in vivo
[4] = target: T1, Proteasome Macropain subunit MB1 (Homo sapiens) (UniProt P28074); test: Irreversible inhibition of human 20S proteasome beta5 subunit assessed as residual enzyme activity using Suc-LLVY-Glo as substrate preincubated for 2 hrs followed by compound washout and further incubated for 4 hrs followed by substrate addition and measured after 10 mins by bioluminescent assay relative to control
T1 sequence (whole entry): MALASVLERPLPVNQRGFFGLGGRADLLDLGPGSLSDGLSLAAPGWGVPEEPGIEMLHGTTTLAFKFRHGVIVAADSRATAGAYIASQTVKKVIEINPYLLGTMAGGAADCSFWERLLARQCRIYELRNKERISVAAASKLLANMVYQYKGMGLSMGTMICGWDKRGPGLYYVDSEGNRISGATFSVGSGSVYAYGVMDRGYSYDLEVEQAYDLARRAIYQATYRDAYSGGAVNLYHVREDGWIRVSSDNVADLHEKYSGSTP
How it was run: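 Human 20S proteasome (8 μg/mL) was pre-incubated with inhibitor for 2 h at 25 °C. Samples were then washed five times in assay buffer on 100 kDa cut-off centrifugal filters (14,000 g, 5 min each) and recovered. After a further 4 h at 25 °C, Suc-LLVY-Glo was added and luminescence was read after 10 min. Unwashed samples held an extra 4 h served as the standard.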

[5] = Cmax in Sprague-Dawley rat at 4 mg/kg, iv measured up to 48 hrs by LC-MS/MS analysis; assay type: ADME, organism-based; parameters: route intravenous, dose 4 mg/kg, time <=48; details: in vivo
[6] = target: T1, Proteasome Macropain subunit MB1 (Homo sapiens); test: Covalent binding affinity to human 20S proteasome beta5 subunit assessed as compound-tryptic digest TTTLAFKFR peptide adduct formation at 10 uM incubated for 2 hrs measured after overnight incubation with trypsin by LC-MS/MS analysis
How it was run: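 Purified human 20S proteasome (4 nM) was incubated with 10 μM inhibitor for 2 h at room temperature, then quenched and denatured with acetonitrile. Trypsin (1:50) digestion ran overnight at 37 °C, followed by C18 desalting. Nano-LC-MS/MS used a 0.1% formic acid water/acetonitrile gradient. Adducts were searched against UniProt at ±10 ppm precursor and ±0.02 Da fragment tolerance, allowing 2 missed cleavages.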

[7] = in vivo; details: Sprague-Dawley, rat, iv, 4 mg/kg
[8] = Half life in Sprague-Dawley rat at 4 mg/kg, iv measured up to 48 hrs by LC-MS/MS analysis; details: in vivo
[9] = Toxicity in BALB/c athymic nude mouse xenografted with human HCT-116 cells assessed as reduction in body weight at 5 mg/kg, iv administered twice a week for 28 days; assay type: organism-based; details: in vivo, 672 h, time 28 day; how it was run: as §1
[10] = system: A549; test: Cytotoxicity against human A549 cells assessed as reduction in cell viability after 72 hrs by Cell Titer-Glo assay; assay type: functional, cell-based; details: A549, 72 h
How it was run: (§2)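 Cells were cultured in their respective media with 10% FBS, seeded from log phase at 1000 cells/well, and given compound after 18–24 h. After 72 h, an equal volume of CellTiter-Glo reagent was added and luminescence was read at 37 °C. IC50 came from dose-response curve fits; values are mean ± SD of three independent experiments, each in biological triplicate.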

[11] = system: HCT-116; test: Cell cycle arrest in human HCT-116 cells assessed as accumulation at S phase at 1 uM after 24 hrs by propidium iodide staining based flow cytometric analysis (reference value: 50%); assay type: functional
[12] = system: BGC-823; test: Cytotoxicity against human BGC-823 cells assessed as reduction in cell viability after 72 hrs by Cell Titer-Glo assay; assay type: functional, cell-based; details: BGC-823, 72 h; how it was run: as §2
[13] = system: HeLa; test: Cytotoxicity against human HeLa cells assessed as reduction in cell viability after 72 hrs by Cell Titer-Glo assay; assay type: functional, cell-based; how it was run: as §2
[14] = system: HT-29; test: Cytotoxicity against human HT-29 cells assessed as reduction in cell viability after 72 hrs by Cell Titer-Glo assay; assay type: functional, cell-based; details: HT-29, 72 h; how it was run: as §2
[15] = system: HCT-116; test: Cell cycle arrest in human HCT-116 cells assessed as accumulation at G2/M phase at 1 uM after 24 hrs by propidium iodide staining based flow cytometric analysis (reference value: 21%); assay type: functional
[16] = target: T1, Proteasome Macropain subunit MB1 (Homo sapiens); test: Inhibition of chymotrypsin-like activity of human 20S proteasome beta5 subunit at 50 uM using Suc-LLVY-Glo as substrate incubated for 2 hrs followed by substrate addition and measured for 10 mins by bioluminescent assay relative to control; details: time 130.0 min
How it was run: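 Human constitutive 20S proteasome (1 µg/mL) was incubated with compound for 2 h at 25 °C in 10 mM HEPES pH 7.6 with 1% DMSO final. Suc-LLVY-Glo substrate was then added, and luminescence was read over 10 min. Inhibition rate was calculated against the uninhibited signal.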

[17] = system: HEK293; test: Cytotoxicity against human HEK293 cells assessed as reduction in cell viability after 72 hrs by Cell Titer-Glo assay; assay type: cell-based; details: HEK293, 72 h; how it was run: as §2
[18] = target: T2, Proteasome Macropain subunit MB1 (Homo sapiens, UniProt P28074); test: Inhibition of chymotrypsin-like activity of human 20S proteasome beta5 subunit using Suc-LLVY-Glo as substrate incubated for 2 hrs followed by substrate addition and measured for 10 mins by bioluminescent assay
T2 sequence (P28074 whole entry): T1 sequence (whole entry)
How it was run: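 Human constitutive 20S proteasome (1 μg/mL) was combined with compound serially diluted in 10 mM HEPES pH 7.6, with final DMSO 1% (v/v). After 2 h at 25 °C, Suc-LLVY-Glo (CT-L), Z-LRR-Glo (T-L) or Z-nLPnLD-Glo (C-L) reagent was added. Luminescence was read over 10 min, and IC50 was taken from inhibition rates.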

[19] = Cytotoxicity against human PC3M1E8 cells assessed as reduction in cell viability after 72 hrs by Cell Titer-Glo assay; assay type: functional, cell-based; details: PC3M1E8, 72 h; how it was run: as §2
[20] = system: A-375; test: Cytotoxicity against human A-375 cells assessed as reduction in cell viability after 72 hrs by Cell Titer-Glo assay; assay type: functional, cell-based; details: A-375, 72 h; how it was run: as §2
[21] = system: HCT-116; test: Cytotoxicity against human HCT-116 cells assessed as reduction in cell viability after 72 hrs by Cell Titer-Glo assay; assay type: functional, cell-based; details: HCT-116, 72 h; how it was run: as §2
[22] = system: HCT-116; test: Cell cycle arrest in human HCT-116 cells assessed as accumulation at G1 phase at 1 uM after 24 hrs by propidium iodide staining based flow cytometric analysis (reference value: 29%); assay type: functional

clearance at 48 h [1]: 195 mL/min/kg
Vd at 48 h [3]: 0.3 L/kg
Activity [4]: 10%
Cmax [5]: 27800 ng/mL
Activity [6]: Active
AUC(0-t) at 48 h [7]: 343 ng·h/mL
half-life at 48 h [8]: 17 min
Structure (SMILES): CC(C)C[C@H](NC(=O)[C@H](CCc1ccccc1)NC(=O)CN1CCOCC1)C(=O)N[C@@H](Cc1ccccc1)C(=O)N[C@@H](CC(C)C)C(=O)[C@@]1(C)CO1 [CARFILZOMIB]
Activity [2]: Active
Activity [9]: Non-Toxic

inhibition [16]: > 50%
IC50 [18]: 0.68 µM
Structure (SMILES): COC[C@H](NC(=O)[C@H](CC(=O)NCC(C)C)NS(=O)(=O)c1ccc(C)cc1)C(=O)N[C@@H](CC(C)C)C(=O)c1ccco1
IC50 [10]: 17.6 µM
Activity [11]: 30%
IC50 [12]: 3.96 µM
IC50 [13]: 2.47 µM
IC50 [14]: 4.85 µM
Activity [15]: 43%
IC50 [17]: > 50 µM
IC50 [19]: 3.73 µM
IC50 [20]: 2.61 µM
IC50 [21]: 1.67 µM
Activity [22]: 27%
